Published values gathered from unrelated publications.
EGFR: Epidermal growth factor receptor (EGFR, Homo sapiens, UniProt P00533)
Transmembrane protease serine 6: Transmembrane protease serine 6 (Homo sapiens, UniProt Q8IU80)
Palmitoyl-protein thioesterase 1: Palmitoyl-protein thioesterase 1 (Homo sapiens, UniProt P50897)

| SMILES | target | test | conditions | endpoint | result |
| --- | --- | --- | --- | --- | --- |
| O=C(CCn1c(=O)ccc2ccccc21)N1CCOCC1 | EGFR | enzyme activity, inhibitor | 10 µM | inhibition | 86.8% |
| C=CC(=O)N1CCC(COCC(=O)N2CCN(c3nc(-c4cnc(N)nc4C(F)F)nc(N4CCOC[C@@H]4C)n3)CC2)CC1 | Ribosomal protein S6 kinase alpha-2, N-terminal kinase domain (RPS6KA2, Homo sapiens, UniProt Q15349) | binding, competition with immobilised ligand | 1 µM | remaining binding | 100% |
| N=C(N)NCCC[C@H](NC(=O)C1(NC(=O)[C@H](Cc2cscn2)NC(=O)CCc2ccccc2)CC1)C(=O)c1nc2ccccc2s1 | Transmembrane protease serine 6 | enzyme activity, inhibitor | 0.1 µM | remaining activity | 60% |
| C/C=C\c1ccc(O)c(OC)c1 | Palmitoyl-protein thioesterase 1 | enzyme activity, inhibitor | 312 µM | inhibition | 22.2% |
| COc1cc(-c2cncc3c2CN(C)Cc2cc(N4CCNCC4)ccc2-3)cc(OC)c1OC | Protein kinase C delta type (PRKCD, Homo sapiens, UniProt Q05655) | enzyme activity, inhibitor | 1 µM | remaining activity | 104% |
| CCCCCCCCCCCCCCCC(=O)O | Palmitoyl-protein thioesterase 1 | enzyme activity, inhibitor | 125 µM | inhibition | 42.4% |
| CC(C)(C)C[C@H](NC(=O)[C@H](Cc1cscn1)NC(=O)CCc1ccccc1)C(=O)N[C@@H](CCCNC(=N)N)C(=O)c1nc2ccccc2s1 | Transmembrane protease serine 6 | enzyme activity, inhibitor | 0.1 µM | remaining activity | 3% |
| Cc1ncc(CNCc2ccco2)c2cc(-c3cc(=O)oc4cc5c(cc34)CCC5)oc12 | EGFR | enzyme activity, inhibitor, ADP detection | 1 µM | inhibition | 0 to 40% |
| COc1cnc(NS(=O)(=O)c2ccc(N)cc2)nc1 | Palmitoyl-protein thioesterase 1 | enzyme activity, inhibitor | 125 µM | inhibition | 13.6% |
| CC(C)C(C)(NC(=O)[C@H](Cc1cscn1)NC(=O)CCc1ccccc1)C(=O)N[C@@H](CCCNC(=N)N)C(=O)c1nc2ccccc2s1 (some centres unmarked) | Transmembrane protease serine 6 | enzyme activity, inhibitor | 0.1 µM | remaining activity | 96% |
| C=CCc1ccc(O)c(OC)c1 | Palmitoyl-protein thioesterase 1 | enzyme activity, inhibitor | 834 µM | inhibition | 11.7% |
| N=C(N)NCCC[C@H](NC(=O)[C@@H](NC(=O)[C@H](Cc1cscn1)NC(=O)CCc1ccccc1)C1CCCCC1)C(=O)c1nc2ccccc2s1 | Transmembrane protease serine 6 | enzyme activity, inhibitor | 0.1 µM | remaining activity | 5% |
| O=C(O)CCCc1c[nH]c2ccccc12 | Palmitoyl-protein thioesterase 1 | enzyme activity, inhibitor | 125 µM | inhibition | 14% |
| CC(C)(C)[C@H](NC(=O)[C@H](Cc1cscn1)NC(=O)CCc1ccccc1)C(=O)N[C@@H](CCCNC(=N)N)C(=O)c1nc2ccccc2s1 | Transmembrane protease serine 6 | enzyme activity, inhibitor | 0.1 µM | remaining activity | 55% |
| Cc1ccc2c(-c3cc4c(CN5CCN(Cc6ccccn6)CC5)cnc(C)c4o3)cc(=O)oc2c1 | EGFR | enzyme activity, inhibitor, ADP detection | 1 µM | inhibition | 60 to 80% |
| CCCC[C@H](NC(=O)[C@H](Cc1cscn1)NC(=O)CCc1ccccc1)C(=O)N[C@@H](CCCNC(=N)N)C(=O)c1nc2ccccc2s1 | Transmembrane protease serine 6 | enzyme activity, inhibitor | 0.1 µM | remaining activity | 22% |
| C=C1CC[C@H]2C(=C)CC[C@H]3C(=C)C(=O)O[C@@H]3[C@@H]12 | Palmitoyl-protein thioesterase 1 | enzyme activity, inhibitor | 125 µM | inhibition | 4.92% |
| Cc1cc([C@@H](C)Nc2ccccc2C(=O)O)c2nc(N3CCC(F)(F)CC3)c(C#N)c(=O)n2c1 | SRSF protein kinase 3 (SRPK3, Homo sapiens, UniProt Q9UPE1) | binding, competition with immobilised ligand | 1 µM | remaining binding | 77% |
| Cc1ncc(CN2CCN(Cc3ccccn3)CC2)c2cc(C(=O)c3ccc4c(c3)OCCO4)oc12 | Epidermal growth factor receptor (EGFR, Homo sapiens, UniProt P00533, L858R/T790M) | enzyme activity, inhibitor, ADP detection | 1 µM | inhibition | 65 to 75% |
| CC[C@H](NC(=O)[C@H](Cc1cscn1)NC(=O)CCc1ccccc1)C(=O)N[C@@H](CCCNC(=N)N)C(=O)c1nc2ccccc2s1 | Transmembrane protease serine 6 | enzyme activity, inhibitor | 0.1 µM | remaining activity | 20 to 50% |
| CC1(C)C=Cc2c(ccc3c2OC[C@@H](c2ccc(O)cc2O)C3)O1 | Neuronal acetylcholine receptor; alpha4/beta2 (Homo sapiens, UniProt P17787+P43681) | ion current, two-electrode voltage clamp | 13 µM, oocytes | inhibition | > 50% |
| [H]/N=C(\N/C(=N/[H])Nc1ccc(Cl)cc1)NC(C)C | Palmitoyl-protein thioesterase 1 | enzyme activity, inhibitor | 125 µM | inhibition | -0.79% |
| CNc1ncc2c(/C=C/C(=O)N3CCC(OC)CC3)nn(Cc3cccc(C(F)(F)F)c3)c2n1 | Ribosomal protein S6 kinase alpha-2 (RPS6KA2, Homo sapiens, UniProt Q15349) | enzyme activity, inhibitor, radiometric | 1 µM | remaining activity | 86% |
| COc1ccc2[nH]cc(CCNC(C)=O)c2c1 | Palmitoyl-protein thioesterase 1 | enzyme activity, inhibitor | 125 µM | inhibition | 8.97% |
| Cc1ccc2c(-c3cc4c(CNCc5cccnc5)cnc(C)c4o3)cc(=O)oc2c1C | EGFR | enzyme activity, inhibitor, ADP detection | 1 µM | inhibition | 90 to 100% |
| N=C(N)NCCC[C@H](NC(=O)[C@@H](NC(=O)[C@H](Cc1cscn1)NC(=O)CCc1ccccc1)c1ccccc1)C(=O)c1nc2ccccc2s1 | Transmembrane protease serine 6 | enzyme activity, inhibitor | 0.1 µM | remaining activity | 6% |
